Converted amounts (≈) assume the structure as drawn.
Key:
[1] = test system: M. tuberculosis H37Rv strain (ATCC 27294); assay: Antitubercular activity, microplate Alamar Blue assay; format: cell-based; settings: Mycobacterium tuberculosis, ATCC27294|H37RV, read-out: MIC μM
[2] = test system: P. aeruginosa (ATCC 27853); assay: Antibacterial zone of inhibition; format: cell-based; settings: Pseudomonas aeruginosa, ATCC27853, read-out: Zone of inhibition in mm, P. aeruginosa (ATCC 27853)
How it was run: (§1)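 Sterilised nutrient agar, […], was seeded with 18–24 h bacterial subcultures, mixed and poured into Petri dishes. Once the agar set, 6 mm wells were cut with a sterile cork borer and filled with test compound dissolved in DMSO at 100 μg mL−1. Plates were incubated at 37 °C for 24–48 h, and inhibition zones around each well were measured in mm. Ciprofloxacin was the reference standard.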

B. subtilis (ATCC 6051) = assay: Antibacterial zone of inhibition; format: cell-based, Bacillus subtilis; settings: 100 μg mL^−1; for zone of inhibition at 100 µg/mL: Bacillus subtilis, ATCC6051, read-out: Zone of inhibition in mm, B. subtilis (ATCC 6051), Gram positive; for Zone of inhibition in mm, B. subtilis (ATCC 6051): Gram positive
How it was run: as §1

E. coli (ATCC 25922) = assay: Antibacterial zone of inhibition; format: cell-based; settings: Escherichia coli, ATCC25922, read-out: Zone of inhibition in mm, E. coli (ATCC 25922)
How it was run: as §1

S. aureus (ATCC 23235) = assay: Antibacterial zone of inhibition; format: cell-based; settings: Staphylococcus aureus, ATCC23235, read-out: Zone of inhibition in mm, S. aureus (ATCC 23235)
How it was run: as §1

NC(=O)c1cnccn1 [PZA, pyrazinamide, reference compound]
MIC [1]: 25.3 µM (≈ 3.12 µg/mL)

CCOC(=O)/C=C1/SC(N/N=C/c2c(-c3ccc(F)cc3)nc3ncccn23)=NC1=O [Compound K24, Ethyl(E)-2-(2-(2-((E)-(2-(4-fluorophenyl)imidazo[1,2-a]pyrimidin-3-yl)methylene) hydrazineyl)-4-oxothiazol-5(4H)-ylidene)acetate]
MIC [1]: 28.5 µM (≈ 12.5 µg/mL)

CCOC(=O)c1sc(N/N=C/c2c(-c3ccc(Br)cc3)nc3ncccn23)nc1C [Compound K5, Ethyl(E)-2-(2-((2-(4-bromophenyl)imidazo[1,2-a]pyrimidin-3-yl)methylene)hydrazineyl)-4-methylthiazole-5-carboxylate]
zone of inhibition at 100 µg/mL [2]: 13 mm
zone of inhibition at 100 µg/mL (B. subtilis (ATCC 6051)): 13 mm
MIC [1]: 12.9 µM (≈ 6.27 µg/mL)
zone of inhibition at 100 µg/mL (E. coli (ATCC 25922)): 14 mm
zone of inhibition at 100 µg/mL (S. aureus (ATCC 23235)): 11 mm

CC(=O)c1sc(N/N=C/c2c(-c3ccccc3)nc3ncccn23)nc1C [Compound K21, (E)-1-(4-methyl-2-(2-((2-phenylimidazo[1,2-a]pyrimidin-3-yl)methylene)hydrazineyl)thiazol-5-yl)ethan-1-one]
zone of inhibition at 100 µg/mL (B. subtilis (ATCC 6051)): 13 mm
MIC [1]: 33.2 µM (≈ 12.5 µg/mL)
zone of inhibition at 100 µg/mL (S. aureus (ATCC 23235)): 19 mm

CC(=O)c1sc(N/N=C/c2c(-c3ccc(C)cc3)nc3ncccn23)nc1C [Compound K15, (E)-1-(4-methyl-2-(2-((2-(p-tolyl)imidazo[1,2-a]pyrimidin-3-yl)methylene)hydrazineyl)thiazol-5-yl)ethan-1-one]
zone of inhibition at 100 µg/mL [2]: 14 mm
zone of inhibition at 100 µg/mL (B. subtilis (ATCC 6051)): 13 mm
MIC [1]: 32 µM (≈ 12.5 µg/mL)
zone of inhibition at 100 µg/mL (E. coli (ATCC 25922)): 15 mm
zone of inhibition at 100 µg/mL (S. aureus (ATCC 23235)): 12 mm

CCOC(=O)/C=C1/SC(N/N=C/c2c(-c3ccc(C)cc3)nc3ncccn23)=NC1=O [Compound K22, Ethyl(E)-2-(4-oxo-2-(2-((E)-(2-(p-tolyl)imidazo[1,2-a]pyrimidin-3-yl)methylene) hydrazineyl)thiazol-5(4H)-ylidene)acetate]
zone of inhibition at 100 µg/mL [2]: 13 mm
zone of inhibition at 100 µg/mL (B. subtilis (ATCC 6051)): 15 to 20 mm
Zone of inhibition in mm, B. subtilis (ATCC 6051) (B. subtilis (ATCC 6051)): 15 mm
MIC [1]: 28.8 µM (≈ 12.5 µg/mL)
zone of inhibition at 100 µg/mL (E. coli (ATCC 25922)): 24 mm
zone of inhibition at 100 µg/mL (S. aureus (ATCC 23235)): 15 mm

CCOC(=O)c1cnc(N/N=C/c2c(-c3ccc(C)cc3)nc3ncccn23)s1 [Compound K8, Ethyl(E)-2-(2-((2-(p-tolyl)imidazo[1,2-a]pyrimidin-3-yl)methylene)hydrazineyl)thiazole-5-carboxylate]
zone of inhibition at 100 µg/mL [2]: 19 mm
MIC [1]: 7.68 µM (≈ 3.12 µg/mL)
zone of inhibition at 100 µg/mL (E. coli (ATCC 25922)): 17 mm
zone of inhibition at 100 µg/mL (S. aureus (ATCC 23235)): 12 mm

CC(=O)c1sc(N/N=C/c2c(-c3ccc(F)cc3)nc3ncccn23)nc1C [Compound K17, (E)-1-(2-(2-((2-(4-fluorophenyl)imidazo[1,2-a]pyrimidin-3-yl)methylene)hydrazineyl)-4-methylthiazol-5-yl)ethan-1-one]
zone of inhibition at 100 µg/mL [2]: 11 mm
zone of inhibition at 100 µg/mL (B. subtilis (ATCC 6051)): 14 mm
MIC [1]: 7.91 µM (≈ 3.12 µg/mL)
zone of inhibition at 100 µg/mL (S. aureus (ATCC 23235)): 20 mm

CCOC(=O)/C=C1/SC(N/N=C/c2c(-c3ccc(Cl)cc3)nc3ncccn23)=NC1=O [Compound K25, Ethyl(E)-2-(2-(2-((E)-(2-(4-chlorophenyl)imidazo[1,2-a]pyrimidin-3-yl)methylene) hydrazineyl)-4-oxothiazol-5(4H)-ylidene)acetate]
zone of inhibition at 100 µg/mL [2]: 20 mm
zone of inhibition at 100 µg/mL (B. subtilis (ATCC 6051)): 15 to 20 mm
Zone of inhibition in mm, B. subtilis (ATCC 6051) (B. subtilis (ATCC 6051)): 20 mm
MIC [1]: 55 µM (≈ 25 µg/mL)
zone of inhibition at 100 µg/mL (E. coli (ATCC 25922)): 21 mm
zone of inhibition at 100 µg/mL (S. aureus (ATCC 23235)): 21 mm

COc1ccc(-c2nc3ncccn3c2/C=N/Nc2nc(C)c(C(C)=O)s2)cc1 [Compound K16, (E)-1-(2-(2-((2-(4-methoxyphenyl)imidazo[1,2-a]pyrimidin-3-yl)methylene)hydrazineyl)-4-methylthiazol-5-yl)ethan-1-one]
zone of inhibition at 100 µg/mL [2]: 11 mm
MIC [1]: 30.8 µM (≈ 12.5 µg/mL)
zone of inhibition at 100 µg/mL (S. aureus (ATCC 23235)): 18 mm

CCOC(=O)/C=C1/SC(N/N=C/c2c(-c3ccc(Br)cc3)nc3ncccn23)=NC1=O [Compound K26, Ethyl(E)-2-(2-(2-((E)-(2-(4-bromophenyl)imidazo[1,2-a]pyrimidin-3-yl)methylene) hydrazineyl)-4-oxothiazol-5(4H)-ylidene)acetate]
zone of inhibition at 100 µg/mL (B. subtilis (ATCC 6051)): 15 mm
MIC [1]: 50.2 µM (≈ 25.1 µg/mL)
zone of inhibition at 100 µg/mL (S. aureus (ATCC 23235)): 15 mm

CCOC(=O)c1sc(N/N=C/c2c(-c3ccc(C#N)cc3)nc3ncccn23)nc1C [Compound K6, Ethyl(E)-2-(2-((2-(4-cyanophenyl)imidazo[1,2-a]pyrimidin-3-yl)methylene)hydrazineyl)-4-methylthiazole-5-carboxylate]
zone of inhibition at 100 µg/mL [2]: 15 mm
zone of inhibition at 100 µg/mL (B. subtilis (ATCC 6051)): 14 mm
MIC [1]: 29 µM (≈ 12.5 µg/mL)
zone of inhibition at 100 µg/mL (E. coli (ATCC 25922)): 10 mm
zone of inhibition at 100 µg/mL (S. aureus (ATCC 23235)): 17 mm

CC(=O)c1sc(N/N=C/c2c(-c3ccc(Cl)cc3)nc3ncccn23)nc1C [Compound K18, (E)-1-(2-(2-((2-(4-chlorophenyl)imidazo[1,2-a]pyrimidin-3-yl)methylene)hydrazineyl)-4-methylthiazol-5-yl)ethan-1-one]
zone of inhibition at 100 µg/mL [2]: 12 mm
zone of inhibition at 100 µg/mL (B. subtilis (ATCC 6051)): 15 to 20 mm
Zone of inhibition in mm, B. subtilis (ATCC 6051) (B. subtilis (ATCC 6051)): 15 mm
MIC [1]: 30.5 µM (≈ 12.5 µg/mL)
zone of inhibition at 100 µg/mL (E. coli (ATCC 25922)): 15 mm
zone of inhibition at 100 µg/mL (S. aureus (ATCC 23235)): 18 mm

CC(=O)c1sc(N/N=C/c2c(-c3ccc(C#N)cc3)nc3ncccn23)nc1C [Compound K20, (E)-4-(3-((2-(5-acetyl-4-methylthiazol-2-yl)hydrazineylidene)methyl)imidazo[1,2-a]pyrimidin-2-yl)benzonitrile]
zone of inhibition at 100 µg/mL [2]: 12 mm
zone of inhibition at 100 µg/mL (B. subtilis (ATCC 6051)): 15 to 20 mm
Zone of inhibition in mm, B. subtilis (ATCC 6051) (B. subtilis (ATCC 6051)): 15 mm
MIC [1]: 15.6 µM (≈ 6.25 µg/mL)
zone of inhibition at 100 µg/mL (E. coli (ATCC 25922)): 14 mm
zone of inhibition at 100 µg/mL (S. aureus (ATCC 23235)): 17 mm

[H]/N=C(/N)N[C@H]1[C@H](O)[C@@H](O)[C@H](O[C@@H]2O[C@@H](C)[C@](O)(C=O)[C@H]2O[C@@H]2O[C@@H](CO)[C@H](O)[C@@H](O)[C@@H]2NC)[C@@H](N/C(N)=N\[H])[C@@H]1O [STM, streptomycin, reference compound]
MIC [1]: 10.7 µM (≈ 6.25 µg/mL)

CCOC(=O)c1sc(N/N=C/c2c(-c3ccc(Cl)cc3)nc3ncccn23)nc1C [Compound K4, Ethyl(E)-2-(2-((2-(4-chlorophenyl)imidazo[1,2-a]pyrimidin-3-yl)methylene)hydrazineyl)-4-methylthiazole-5-carboxylate]
zone of inhibition at 100 µg/mL [2]: 11 mm
zone of inhibition at 100 µg/mL (B. subtilis (ATCC 6051)): 14 mm
MIC [1]: 14.2 µM (≈ 6.26 µg/mL)
zone of inhibition at 100 µg/mL (E. coli (ATCC 25922)): 20 mm
zone of inhibition at 100 µg/mL (S. aureus (ATCC 23235)): 13 mm

CC(=O)c1sc(N/N=C/c2c(-c3ccc(Br)cc3)nc3ncccn23)nc1C [Compound K19, (E)-1-(2-(2-((2-(4-bromophenyl)imidazo[1,2-a]pyrimidin-3-yl)methylene)hydrazineyl)-4-methylthiazol-5-yl)ethan-1-one]
zone of inhibition at 100 µg/mL [2]: 20 mm
zone of inhibition at 100 µg/mL (B. subtilis (ATCC 6051)): 12 mm
MIC [1]: 13.8 µM (≈ 6.27 µg/mL)
zone of inhibition at 100 µg/mL (S. aureus (ATCC 23235)): 12 mm

CCOC(=O)/C=C1/SC(N/N=C/c2c(-c3ccc(OC)cc3)nc3ncccn23)=NC1=O [Compound K23, Ethyl(E)-2-(2-(2-((E)-(2-(4-methoxyphenyl)imidazo[1,2-a]pyrimidin-3-yl)methylene) hydrazineyl)-4-oxothiazol-5(4H)-ylidene)acetate]
zone of inhibition at 100 µg/mL [2]: 18 mm
MIC [1]: 111 µM (≈ 50 µg/mL)
zone of inhibition at 100 µg/mL (E. coli (ATCC 25922)): 24 mm
zone of inhibition at 100 µg/mL (S. aureus (ATCC 23235)): 16 mm

— PMC12415690 (RSC Advances, 2025)
